Experimental data reported in ChEMBL document CHEMBL3813625, “Discovery of a Novel, Orally Efficacious Liver X Receptor (LXR) β Agonist” (J Med Chem, 2016).

How the values were obtained:
[1] = Half life in rat liver microsomes; assay type: ADME
[2] = Half life in mouse liver microsomes; assay type: ADME
Retinoid X receptor = target: T1, Retinoid X receptor (Homo sapiens, UniProt P28702+P48443+P19793); assay: Inhibition of RXR (unknown origin); assay type: protein assay
T1 sequence (P28702 whole entry): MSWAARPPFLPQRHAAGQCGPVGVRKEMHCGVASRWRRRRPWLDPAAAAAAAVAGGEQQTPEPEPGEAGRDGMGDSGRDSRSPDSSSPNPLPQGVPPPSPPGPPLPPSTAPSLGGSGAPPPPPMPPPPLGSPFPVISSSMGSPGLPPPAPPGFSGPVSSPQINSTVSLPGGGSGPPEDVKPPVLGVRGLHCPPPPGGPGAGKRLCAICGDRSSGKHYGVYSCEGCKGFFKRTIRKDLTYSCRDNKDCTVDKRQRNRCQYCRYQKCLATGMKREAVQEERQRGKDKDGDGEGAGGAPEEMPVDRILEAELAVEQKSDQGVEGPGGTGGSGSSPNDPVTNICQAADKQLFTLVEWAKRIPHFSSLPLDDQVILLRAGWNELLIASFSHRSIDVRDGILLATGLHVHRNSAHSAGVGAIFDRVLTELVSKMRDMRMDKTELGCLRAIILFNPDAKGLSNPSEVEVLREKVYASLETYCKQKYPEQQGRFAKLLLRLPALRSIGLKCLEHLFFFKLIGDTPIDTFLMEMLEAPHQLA
T1 sequence (P48443 whole entry): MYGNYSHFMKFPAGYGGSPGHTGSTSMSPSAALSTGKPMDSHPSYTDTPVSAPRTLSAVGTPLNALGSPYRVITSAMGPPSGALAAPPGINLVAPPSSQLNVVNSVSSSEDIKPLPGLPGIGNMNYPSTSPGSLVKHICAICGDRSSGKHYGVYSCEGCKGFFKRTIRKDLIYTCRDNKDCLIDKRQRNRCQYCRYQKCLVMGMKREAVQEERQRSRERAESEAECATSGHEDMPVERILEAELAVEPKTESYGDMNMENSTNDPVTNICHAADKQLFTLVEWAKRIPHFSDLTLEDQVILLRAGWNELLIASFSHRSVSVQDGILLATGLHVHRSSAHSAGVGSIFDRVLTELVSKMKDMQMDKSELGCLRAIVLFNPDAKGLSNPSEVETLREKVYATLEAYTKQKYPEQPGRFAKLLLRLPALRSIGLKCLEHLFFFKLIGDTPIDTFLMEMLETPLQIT
T1 sequence (P19793 whole entry): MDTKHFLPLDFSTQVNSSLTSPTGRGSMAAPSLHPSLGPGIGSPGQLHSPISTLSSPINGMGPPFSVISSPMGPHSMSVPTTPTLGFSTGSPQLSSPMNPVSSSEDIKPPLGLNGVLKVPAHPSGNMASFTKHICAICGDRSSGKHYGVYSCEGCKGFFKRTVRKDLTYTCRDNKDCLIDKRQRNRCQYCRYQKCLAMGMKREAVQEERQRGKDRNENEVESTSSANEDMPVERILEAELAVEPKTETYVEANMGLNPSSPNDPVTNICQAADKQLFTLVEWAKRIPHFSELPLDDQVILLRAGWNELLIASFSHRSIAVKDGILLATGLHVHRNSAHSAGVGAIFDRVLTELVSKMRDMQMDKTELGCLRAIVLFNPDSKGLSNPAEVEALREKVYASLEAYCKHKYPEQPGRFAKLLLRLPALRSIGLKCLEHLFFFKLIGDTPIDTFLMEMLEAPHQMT

[3] = target: T2, Mineralocorticoid receptor (Homo sapiens, UniProt P08235); assay: Inhibition of Mineralocorticoid receptor (unknown origin)
T2 sequence (P08235 whole entry): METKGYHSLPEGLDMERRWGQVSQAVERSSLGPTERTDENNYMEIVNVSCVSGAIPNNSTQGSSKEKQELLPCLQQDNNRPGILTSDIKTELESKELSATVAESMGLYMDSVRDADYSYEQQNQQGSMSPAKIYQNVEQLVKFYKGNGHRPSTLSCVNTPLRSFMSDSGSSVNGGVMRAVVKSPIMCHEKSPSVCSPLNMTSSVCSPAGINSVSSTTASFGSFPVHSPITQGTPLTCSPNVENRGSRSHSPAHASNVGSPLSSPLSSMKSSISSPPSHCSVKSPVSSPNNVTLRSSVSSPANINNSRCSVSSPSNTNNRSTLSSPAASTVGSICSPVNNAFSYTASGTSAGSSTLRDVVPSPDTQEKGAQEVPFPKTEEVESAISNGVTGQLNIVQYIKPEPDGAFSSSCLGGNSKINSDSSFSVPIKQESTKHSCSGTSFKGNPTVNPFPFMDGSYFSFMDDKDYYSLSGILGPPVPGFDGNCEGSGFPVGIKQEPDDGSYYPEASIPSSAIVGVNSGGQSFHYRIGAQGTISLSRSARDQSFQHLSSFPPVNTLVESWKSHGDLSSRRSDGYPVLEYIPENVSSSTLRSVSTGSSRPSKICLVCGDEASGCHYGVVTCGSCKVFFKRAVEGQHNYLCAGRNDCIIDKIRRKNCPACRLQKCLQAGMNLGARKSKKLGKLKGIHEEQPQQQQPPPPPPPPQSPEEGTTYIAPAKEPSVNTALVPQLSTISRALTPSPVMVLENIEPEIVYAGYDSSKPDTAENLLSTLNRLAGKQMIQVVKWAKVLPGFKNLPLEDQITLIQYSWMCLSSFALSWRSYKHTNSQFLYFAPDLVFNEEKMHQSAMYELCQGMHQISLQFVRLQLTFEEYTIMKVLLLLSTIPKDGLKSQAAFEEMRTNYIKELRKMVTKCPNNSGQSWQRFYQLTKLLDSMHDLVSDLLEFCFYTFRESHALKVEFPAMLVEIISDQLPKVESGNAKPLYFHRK

[4] = Half life in cynomolgus monkey liver microsomes; assay type: ADME, Macaca fascicularis
[5] = target: T3, Nuclear receptor subfamily 1 group I member 2 (Homo sapiens, UniProt O75469); assay: Inhibition of PXR (unknown origin)
T3 sequence (O75469 whole entry): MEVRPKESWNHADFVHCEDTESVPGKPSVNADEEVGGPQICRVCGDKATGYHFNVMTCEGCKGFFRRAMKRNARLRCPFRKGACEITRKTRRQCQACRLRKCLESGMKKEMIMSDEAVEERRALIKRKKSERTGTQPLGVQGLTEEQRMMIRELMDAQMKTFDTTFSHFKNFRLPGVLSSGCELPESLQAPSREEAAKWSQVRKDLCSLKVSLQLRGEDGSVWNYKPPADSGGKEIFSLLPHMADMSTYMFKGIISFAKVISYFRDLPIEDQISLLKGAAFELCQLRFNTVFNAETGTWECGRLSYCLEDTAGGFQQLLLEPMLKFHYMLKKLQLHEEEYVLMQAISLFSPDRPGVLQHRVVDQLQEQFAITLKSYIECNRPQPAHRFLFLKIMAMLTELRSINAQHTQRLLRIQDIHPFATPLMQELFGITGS

[6] = Half life in human liver microsomes; assay type: ADME
[7] = target: T4, Nuclear receptor ROR-alpha (Homo sapiens, UniProt P35398); assay: Inhibition of RORalpha receptor (unknown origin)
T4 sequence (P35398 whole entry): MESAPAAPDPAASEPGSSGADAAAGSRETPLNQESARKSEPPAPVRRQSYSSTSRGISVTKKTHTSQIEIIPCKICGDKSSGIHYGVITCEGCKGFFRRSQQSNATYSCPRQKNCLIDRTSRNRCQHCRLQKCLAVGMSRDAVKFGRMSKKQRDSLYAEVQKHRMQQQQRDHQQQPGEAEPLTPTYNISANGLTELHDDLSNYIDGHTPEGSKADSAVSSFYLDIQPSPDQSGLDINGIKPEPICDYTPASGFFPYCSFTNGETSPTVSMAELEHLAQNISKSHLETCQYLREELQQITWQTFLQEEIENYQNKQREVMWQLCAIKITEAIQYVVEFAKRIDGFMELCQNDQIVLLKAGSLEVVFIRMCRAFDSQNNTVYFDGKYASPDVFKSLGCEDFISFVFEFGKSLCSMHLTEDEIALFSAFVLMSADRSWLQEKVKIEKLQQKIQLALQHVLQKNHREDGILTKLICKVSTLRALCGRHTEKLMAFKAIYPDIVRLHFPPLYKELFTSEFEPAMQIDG

[8] = target: T5, Oxysterols receptor LXR-alpha (Homo sapiens, UniProt Q13133); assay: Agonist activity at human LXRalpha ligand binding domain(167 to 447 residues) transfected in HEK293 cells after 16 hrs by Gal4-luciferase reporter gene assay; assay type: cell-based
T5 sequence (Q13133 whole entry): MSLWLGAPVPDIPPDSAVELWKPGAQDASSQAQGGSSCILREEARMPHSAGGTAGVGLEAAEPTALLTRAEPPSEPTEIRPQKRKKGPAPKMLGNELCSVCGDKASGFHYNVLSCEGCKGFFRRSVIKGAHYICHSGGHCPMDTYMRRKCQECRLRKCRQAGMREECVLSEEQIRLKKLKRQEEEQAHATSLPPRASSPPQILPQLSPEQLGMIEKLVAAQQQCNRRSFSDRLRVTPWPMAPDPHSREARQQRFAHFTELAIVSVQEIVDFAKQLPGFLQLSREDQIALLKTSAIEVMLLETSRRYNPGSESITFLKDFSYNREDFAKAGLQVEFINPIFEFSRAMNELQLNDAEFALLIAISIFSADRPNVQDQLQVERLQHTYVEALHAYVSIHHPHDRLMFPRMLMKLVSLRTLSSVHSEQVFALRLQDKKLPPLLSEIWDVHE

[9] = target: T6, Oxysterols receptor LXR-beta (Homo sapiens, UniProt P55055); assay: Agonist activity at human LXRbeta ligand binding domain(155 to 460 residues) transfected in HEK293 cells after 16 hrs by Gal4-luciferase reporter gene assay; assay type: cell-based
T6 sequence (P55055 whole entry): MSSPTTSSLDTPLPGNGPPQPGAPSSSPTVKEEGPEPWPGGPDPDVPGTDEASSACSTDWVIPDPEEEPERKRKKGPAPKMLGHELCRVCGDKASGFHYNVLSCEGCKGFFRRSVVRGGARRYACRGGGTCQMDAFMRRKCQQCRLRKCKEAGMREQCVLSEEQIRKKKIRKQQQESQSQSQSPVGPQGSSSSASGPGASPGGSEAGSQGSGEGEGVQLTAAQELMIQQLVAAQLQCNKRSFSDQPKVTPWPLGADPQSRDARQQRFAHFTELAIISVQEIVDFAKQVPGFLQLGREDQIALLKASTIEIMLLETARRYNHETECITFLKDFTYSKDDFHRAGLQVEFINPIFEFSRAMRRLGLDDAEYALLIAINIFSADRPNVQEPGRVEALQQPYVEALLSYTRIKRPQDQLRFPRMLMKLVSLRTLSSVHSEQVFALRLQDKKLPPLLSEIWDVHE

[10] = target: T6, Oxysterols receptor LXR-beta; assay: Binding to human LXRbeta
[11] = target: T5, Oxysterols receptor LXR-alpha; assay: Binding affinity to human LXRalpha
[12] = target: T5, Oxysterols receptor LXR-alpha; assay: Agonist activity at human LXRalpha by Gal4 assay
Outline: (§1)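 Cells were co-transfected with pG5-luc reporter and a Gal4 fusion of the ligand-binding domain (pGal4-LXRα LBD for α, pGal4-LXRβ LBD for β). Twenty hours after transfection, cells were treated with compound for 16 h. Agonist activity was read as luciferase signal and EC50 derived. Values are the average of at least two independent determinations.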

[13] = target: T6, Oxysterols receptor LXR-beta; assay: Agonist activity at human LXRbeta by Gal4 assay; outline: as §1
[14] = target: T5, Oxysterols receptor LXR-alpha; assay: Agonist activity at human LXRalpha coexpressed in African green monkey CV1 cells by Gal4 responsive reporter gene assay; assay type: cell-based, CV-1
[15] = target: T6, Oxysterols receptor LXR-beta; assay: Agonist activity at human LXRbeta coexpressed in African green monkey CV1 cells by Gal4 responsive reporter gene assay; assay type: cell-based, CV-1

SMILES | half-life [1] [min] | half-life [2] [min] | half-life [6] [min] | other results
CC(C)[C@@H]1CN(c2ccc(F)c(S(C)(=O)=O)c2)CCN1c1nccc(C(F)(F)F)n1 | 5 | 11 |  | 
CC(C)[C@@H]1CN(c2ccc(F)c(S(C)(=O)=O)c2)CCN1c1ncc(C(C)(C)O)c(C(F)(F)F)n1 | 51 | 72 | 56 | 
CC(C)[C@@H]1CN(c2cccc(S(C)(=O)=O)c2)CCN1c1nccc(C(F)(F)F)n1 | 11 | 8 |  | 
FC(F)(F)c1ccc(CN2CCN(c3ccccc3)CC2c2ccccc2)cn1 (stereo unspecified) |  |  |  | EC50 [8]: > 20000 nM; EC50 [9]: > 20000 nM
O=C(O)Cc1cccc(OCCCN(Cc2cccc(C(F)(F)F)c2Cl)CC(c2ccccc2)c2ccccc2)c1 |  |  |  | EC50 [10]: 5 nM; EC50 [11]: 22 nM; EC50 [12]: 1130 nM; EC50 [13]: 390 nM
C[C@H](CC[C@@H]1OC1(C)C)[C@H]1CC[C@H]2[C@@H]3CC=C4C[C@@H](O)CC[C@]4(C)[C@H]3CC[C@]12C [24(S),25-EPOXYCHOLESTEROL] |  |  |  | EC50 [10]: > 20000 nM; EC50 [11]: > 20000 nM; EC50 [14]: 117 nM; EC50 [15]: 168 nM

Now from value to compound, other results behind:

half-life [1] [min] | half-life [2] [min] | half-life [6] [min] | SMILES | other results
25 |  |  | CC(C)[C@H]1CN(c2ccc(CO)c(S(C)(=O)=O)c2)CCN1c1ncc(CO)c(C(F)(F)F)n1 | 
70 | 40 | 43 | CC(C)[C@@H]1CN(c2ccc(CO)c(S(C)(=O)=O)c2)CCN1c1ncc(CO)c(C(F)(F)F)n1 | IC50 (Retinoid X receptor): > 10000 nM; IC50 [3]: > 10000 nM; half-life [4]: 10 min; IC50 [5]: > 10000 nM; IC50 [7]: > 10000 nM
42 |  | 19 | CC(C)[C@@H]1CN(c2ccc(F)c(S(C)(=O)=O)c2)CCN1c1ncc(Cl)c(C(F)(F)F)n1 | 
36 | 38 | 22 | CC(C)[C@@H]1CN(c2ccc(F)c(S(C)(=O)=O)c2)CCN1c1ncc(CO)c(C(F)(F)F)n1 | 
